Experimental data: ChEMBL document CHEMBL1629421, “Isochaihulactone analogues: synthesis and anti-proliferative activity of novel dibenzylbutyrolactones” (2010)

Legend:
Format in all cases: functional
MCF7 [1] = test: Growth inhibition of human MCF7 cells at 25 ug/ml after 24 hrs by MTT colorimetric assay; conditions: MCF7, 24 h, read-out: GI
Method in brief: (§1)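 Cells kept in RPMI 1640 with 10% FBS, 1% L-glutamine and penicillin-streptomycin at 37 °C, 5% CO2, and harvested with trypsin-EDTA. Seeded at 4 × 10⁴ cells/well, grown 24 h, then exposed to compound for 24 h at 37 °C. Medium replaced with phenol red-free medium, MTT (2 mg/ml) added for 4 h, formazan dissolved in isopropanol, A492 read. Inhibition taken versus untreated control wells; mean ± SD of three independent experiments.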

MDA-MB-231 [2] = test: Growth inhibition of human MDA-MB-231 cells at 25 ug/ml after 24 hrs by MTT colorimetric assay; conditions: MDA-MB-231, 24 h, read-out: GI; method in brief: as §1
MCF7 [3] = test: Growth inhibition of human MCF7 cells at 50 ug/ml after 24 hrs by MTT colorimetric assay; conditions: MCF7, 24 h, read-out: GI; method in brief: as §1
MDA-MB-231 [4] = test: Growth inhibition of human MDA-MB-231 cells at 50 ug/ml after 24 hrs by MTT colorimetric assay; conditions: MDA-MB-231, 24 h, read-out: GI; method in brief: as §1
T47D = test: Growth inhibition of human T47D cells at 25 ug/ml after 24 hrs by MTT colorimetric assay; conditions: read-out: GI; method in brief: as §1

## O=C1OC[C@H](Cc2ccc3c(c2)OCO3)[C@H]1[C@H](O)c1ccc([N+](=O)[O-])cc1
MCF7 [1]
  inhibition of growth at 25 µg/mL: 24.6%
MDA-MB-231 [2]
  inhibition of growth at 25 µg/mL: 17.9%
MCF7 [3]
  inhibition of growth at 50 µg/mL: 17.9%
MDA-MB-231 [4]
  inhibition of growth at 50 µg/mL: 20.1%

## O=C1OC[C@H](Cc2ccc3c(c2)OCO3)[C@H]1[C@H](O)c1ccccc1Cl
MCF7 [1]
  inhibition of growth at 25 µg/mL: 15.8%
T47D
  inhibition of growth at 25 µg/mL: 50.2%
MDA-MB-231 [2]
  inhibition of growth at 25 µg/mL: 34.8%
MCF7 [3]
  inhibition of growth at 50 µg/mL: 7.5%
MDA-MB-231 [4]
  inhibition of growth at 50 µg/mL: 47.3%

## O=C1OC[C@H](Cc2ccc3c(c2)OCO3)[C@H]1[C@@H](O)c1ccccc1Cl
MCF7 [1]
  inhibition of growth at 25 µg/mL: 8.5%
T47D
  inhibition of growth at 25 µg/mL: 52.9%
MDA-MB-231 [2]
  inhibition of growth at 25 µg/mL: 19%
MCF7 [3]
  inhibition of growth at 50 µg/mL: 31.9%
MDA-MB-231 [4]
  inhibition of growth at 50 µg/mL: 26.4%

## O=C1OC[C@H](Cc2ccc3c(c2)OCO3)[C@H]1Cc1ccccc1
MCF7 [1]
  inhibition of growth at 25 µg/mL: 17%
T47D
  inhibition of growth at 25 µg/mL: 61.9%
MDA-MB-231 [2]
  inhibition of growth at 25 µg/mL: 26.2%
MCF7 [3]
  inhibition of growth at 50 µg/mL: 46%
MDA-MB-231 [4]
  inhibition of growth at 50 µg/mL: 36.2%

## COc1ccc(C(O)[C@H]2C(=O)OC[C@@H]2Cc2ccc3c(c2)OCO3)cc1 (mixture of isomers)
MCF7 [1]
  inhibition of growth at 25 µg/mL: 42.7%
MDA-MB-231 [2]
  inhibition of growth at 25 µg/mL: 10.1%
MCF7 [3]
  inhibition of growth at 50 µg/mL: 22.4%
MDA-MB-231 [4]
  inhibition of growth at 50 µg/mL: 48.8%

## COc1cccc(C(O)[C@H]2C(=O)OC[C@@H]2Cc2ccc3c(c2)OCO3)c1 (mixture of isomers)
MCF7 [1]
  inhibition of growth at 25 µg/mL: -3.8%
MDA-MB-231 [2]
  inhibition of growth at 25 µg/mL: 14.5%
MCF7 [3]
  inhibition of growth at 50 µg/mL: 12.2%
MDA-MB-231 [4]
  inhibition of growth at 50 µg/mL: 41.9%

## COc1cc(C(O)[C@H]2C(=O)OC[C@@H]2Cc2ccc3c(c2)OCO3)cc(OC)c1OC (mixture of isomers)
MCF7 [1]
  inhibition of growth at 25 µg/mL: 5.2%
T47D
  inhibition of growth at 25 µg/mL: 50.1%
MDA-MB-231 [2]
  inhibition of growth at 25 µg/mL: -1.9%
MCF7 [3]
  inhibition of growth at 50 µg/mL: 37.7%
MDA-MB-231 [4]
  inhibition of growth at 50 µg/mL: 10.2%

## O=C1OC[C@H](Cc2ccc3c(c2)OCO3)[C@H]1C(O)c1ccc([N+](=O)[O-])cc1 (mixture of isomers)
MCF7 [1]
  inhibition of growth at 25 µg/mL: 7.2%
MDA-MB-231 [2]
  inhibition of growth at 25 µg/mL: 22.5%
MCF7 [3]
  inhibition of growth at 50 µg/mL: 38.8%
MDA-MB-231 [4]
  inhibition of growth at 50 µg/mL: 29%

## O=C1OC[C@H](Cc2ccc3c(c2)OCO3)[C@H]1C(O)c1ccccc1[N+](=O)[O-] (mixture of isomers)
MCF7 [1]
  inhibition of growth at 25 µg/mL: 21.9%
T47D
  inhibition of growth at 25 µg/mL: 38.1%
MDA-MB-231 [2]
  inhibition of growth at 25 µg/mL: 7.9%
MCF7 [3]
  inhibition of growth at 50 µg/mL: -0.2%
MDA-MB-231 [4]
  inhibition of growth at 50 µg/mL: 35.1%

## COc1cccc2c1C(=O)c1c(O)c3c(c(O)c1C2=O)C[C@@](O)(C(=O)CO)C[C@@H]3O[C@H]1C[C@H](N)[C@H](O)[C@H](C)O1 [DOXORUBICIN]
MCF7 [1]
  inhibition of growth at 25 µg/mL: 54.6%
T47D
  inhibition of growth at 25 µg/mL: 60%
MDA-MB-231 [2]
  inhibition of growth at 25 µg/mL: 57.9%
MCF7 [3]
  inhibition of growth at 50 µg/mL: 31.8%
MDA-MB-231 [4]
  inhibition of growth at 50 µg/mL: 48.8%

## CC/C(=C(\c1ccccc1)c1ccc(OCCN(C)C)cc1)c1ccccc1 [TAMOXIFEN]
MCF7 [1]
  inhibition of growth at 25 µg/mL: 65.7%
T47D
  inhibition of growth at 25 µg/mL: 67.8%
MDA-MB-231 [2]
  inhibition of growth at 25 µg/mL: 58.6%
MCF7 [3]
  inhibition of growth at 50 µg/mL: 25%
MDA-MB-231 [4]
  inhibition of growth at 50 µg/mL: 67.7%
